Results from different studies.
Target: Glycogen synthase kinase-3 alpha (GSK3A, Homo sapiens, UniProt P49840)

| Compound | assay | conditions | remaining binding [%] |
| --- | --- | --- | --- |
| O=C(NCC1CCOCC1)c1n[nH]cc1NC(=O)c1c(F)cccc1F | binding, competition with immobilised ligand | 1 µM | 0 |
| N[C@H]1CCN(c2nccc(-c3cnn4ncccc34)n2)C1 | binding | 1 µM | 86 |
| O=C(c1ccc(Nc2ncc(Cl)c(-c3ccc(Cl)s3)n2)cc1)N1CCC(N2CCCC2)CC1 | binding, competition with immobilised ligand | 1 µM | 22 |
| CC1CCCN1c1nccc(-c2cnn3ncccc23)n1 (centres unmarked) | binding | 1 µM | 94 |
| CN1CCN(c2cnc3c(C4CCN(C(=O)c5ccc(OC(F)(F)F)cc5N)CC4)ncnc3c2)CC1 | cell-free assay, competition with immobilised ligand | 1 µM | 100 |
| Cc1cnn2ncc(-c3ccnc(N(C)C)n3)c2c1 | binding | 1 µM | 96 |
| O=C(c1ccc(Nc2nccc(-c3cc4ccccc4s3)n2)cc1)N1CCC(N2CCCC2)CC1 | binding, competition with immobilised ligand | 1 µM | 82 |
| Cc1nc(C2CCN(C(=O)c3ccc(OC(F)(F)F)cc3N)CC2)c2ncc(N3CCN(C)CC3)cc2n1 | cell-free assay, competition with immobilised ligand | 1 µM | 85 |
| COc1cnc(Nc2cccc(S(N)(=O)=O)c2)nc1N1CCN(c2ccccc2)C(=O)C1 | binding, competition with immobilised ligand | 1 µM | 90 |
| O=C(NCc1ncc(C(F)(F)F)cc1Cl)c1ccc2c(c1)C1(CCS(=O)(=O)CC1)[C@H](C1CC1)N2S(=O)(=O)c1ccc(F)cc1 | cell-free assay, competition with immobilised ligand | 1 µM | 100 |
| F[C@@H]1CCN(c2nccc(-c3cnn4ncccc34)n2)C1 | binding | 1 µM | 100 |
| C=CC(=O)N1CCC(C(=O)NCC(=O)N2CCN(c3nc(-c4cnc(N)nc4C(F)F)nc(N4CCOCC4)n3)CC2)CC1 | binding, competition with immobilised ligand | 1 µM | 92 |
| c1cnn2ncc(-c3ccnc(N4CCC45COC5)n3)c2c1 | binding | 1 µM | 100 |
| Cn1nc(C(=O)NCc2ccc(C(=O)O)cc2)cc1-c1ccc2[nH]ccc2c1 | cell-free assay, competition with immobilised ligand | 0.1 µM | 61 |
| O=C(NCCCN1CCOCC1)c1ccc(Nc2nccc(-c3cc4ccccc4s3)n2)cc1 | binding, competition with immobilised ligand | 1 µM | 92 |
| C[C@@H]1CCN(c2nccc(-c3cnn4ncccc34)n2)C1 | binding | 1 µM | 80 |
| CC(C)(O)c1cncc(-c2nc3ccc(F)cc3n2C2CC2)c1 | cell-free assay, competition with immobilised ligand | 1 µM | 100 |
| c1cncc(-c2cccc(Nc3nccc(NC4CCCCC4)n3)c2)c1 | binding, competition with immobilised ligand | 10 µM | 65 |
| COc1ncc2cc3ccccc3nc2c1C#N | cell-free assay, competition with immobilised ligand | 5 µM | 94 |
| COc1ccc2c(O[C@@H]3C[C@H]4C(=O)N[C@]5(C(=O)O)CC5/C=C\CCCCC[C@H](NC(=O)OC5CCCC5)C(=O)N4C3)cc(-c3csc(NC(=O)C(C)C)n3)nc2c1C (some centres unmarked) | cell-free assay, competition with immobilised ligand | 1 µM | 100 |
